A selection: hits, their analogues and other compounds. The true share with any hit is near 1.5%.
C8 TRAIL sens: caspase-8 TRAIL sensitization; inhibition (viability loss, TRAIL sensitization), % at 10 µM; 360,000 tested, 1% active; NB7+C8 cells + TRAIL, ATPlite viability luminescence;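 active = compounds causing at least 50% loss of cell viability in the single-dose screen, relative to plate controls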
FLuc inhib CS: counter-screen for luciferase assay inhibitors: firefly luciferase inhibition; P08659; ATPLite firefly luciferase biochemical luminescence, 10 min; inhibition, % at 10 µM; 200,000 tested, 1.5% active; AID 1006;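 active = inhibition above about 50% when tested at 10 µM, limit read from the data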
Target sequence (P08659 whole entry, looked up): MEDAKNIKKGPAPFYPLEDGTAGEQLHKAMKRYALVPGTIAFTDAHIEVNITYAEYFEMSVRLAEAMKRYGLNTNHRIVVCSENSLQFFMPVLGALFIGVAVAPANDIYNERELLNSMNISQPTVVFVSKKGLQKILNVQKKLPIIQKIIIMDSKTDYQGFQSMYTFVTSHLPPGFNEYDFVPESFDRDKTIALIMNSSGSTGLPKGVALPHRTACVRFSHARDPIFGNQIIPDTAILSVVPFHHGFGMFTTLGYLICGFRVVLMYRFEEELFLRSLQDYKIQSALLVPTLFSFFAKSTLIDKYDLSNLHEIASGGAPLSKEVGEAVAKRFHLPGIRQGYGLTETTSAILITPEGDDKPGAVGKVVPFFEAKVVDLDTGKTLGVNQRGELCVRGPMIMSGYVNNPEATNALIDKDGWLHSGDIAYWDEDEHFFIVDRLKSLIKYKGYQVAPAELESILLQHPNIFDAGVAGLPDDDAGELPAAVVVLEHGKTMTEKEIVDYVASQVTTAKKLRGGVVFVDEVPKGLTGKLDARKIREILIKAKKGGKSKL
FLuc stim CS: affects firefly luciferase, flagging false hits in luciferase stimulation screens. P08659. ATPlite luciferase biochemical, luminescence, 10 min; 0 = ATP-free wells, 1 = DMSO control. activation factor at 10 µM. 200,000 tested, under 10 active;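 active = luciferase activation factor, scaled between plate controls, of at least 2 with compound at 10 µM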
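assay system = Luciferase/luciferin detection reagent, cell-free biochemical luciferase assay | also added = ATP substrate | times = 10 min post-reagent at room temperature | measured by = luminescence from luciferase reaction | measure = luciferase activation, seen as luminescence increase over controls | benchmarks = low control with PBS replacing ATP, high control enzyme plus ATP without compound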
PPC-1+TRAIL kill: PPC-1 cancer cell killing with TRAIL present. PPC-1 cells + TRAIL, ATPLite viability luminescence. cell killing (% activity), % at 4 µM or 5 µM. 220,000 tested, 0.41% active;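 active = cell killing above 50% in the first pass at 4 µM, then a duplicate retest at 5 µM averaging 50% or more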
PPC-1 tox: PPC-1 cell cytotoxicity | shares compounds with PPC-1+TRAIL kill | PPC-1 viability, ATPlite luminescence, overnight | 1,200 tested, 50% active | cytotoxicity, % at 5 µM;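 active = reconfirmed compounds whose average cytotoxicity reaches 50% or more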
Large screens that a line does not name were inactive (follow-up assays come after a bar, where shown).

CC(C)c1ccc2oc(-c3ccc(NC(=O)c4ncn[nH]4)cc3)nc2c1	none
O=C1C(Cl)=C(Nc2ccc3cn[nH]c3c2)C(=O)c2ccccc21	C8 TRAIL sens 72, PPC-1+TRAIL kill 76 (no result: FLuc inhib CS, FLuc stim CS) | PPC-1 tox 69
CCOc1ccccc1OCC(=O)Nc1cc(C)on1	none (no result: FLuc inhib CS, FLuc stim CS, PPC-1+TRAIL kill)
COc1ccc(OC)c(NC(=O)C(=O)NCc2ccncc2)c1	none
Cc1ccc(-c2nn(-c3ccccc3)cc2/C=N/NC(=O)c2ccncc2)o1	none | PPC-1 tox inactive
COc1ccc(S(=O)(=O)Nc2ccc(O)c3ccccc23)cc1	none | PPC-1 tox inactive
O=C(NCC1CC1)c1ccc2c3n(nc2c1)-c1ccccc1CO3	C8 TRAIL sens 83, PPC-1+TRAIL kill 80 (no result: FLuc inhib CS, FLuc stim CS) | PPC-1 tox 76
COc1ccc(S(=O)(=O)Nc2ccccc2)cc1	none (no result: FLuc inhib CS, FLuc stim CS, PPC-1+TRAIL kill)
O=C(COc1ccccc1)Nc1ccc(Cl)cn1	none
COc1ccc(C(=O)N=c2nc3ccccn3s2)cc1	C8 TRAIL sens 91, FLuc inhib CS 97, PPC-1+TRAIL kill 90 | PPC-1 tox 90
On1onc2c3cc(-c4ccccc4)nc3ccc21	none | PPC-1 tox inactive
c1ccc(OCc2nc3ccccc3s2)cc1	none
Cc1ccc(C(=O)Nc2nccs2)cc1	FLuc inhib CS 83 | PPC-1 tox inactive
c1ccc(Nc2ncnc3c2oc2ccccc23)cc1	none | PPC-1 tox inactive
Nn1c(-c2cccs2)nc2sc3c(c2c1=O)CCCC3	none
CCCc1ccc(-c2cc(C(=O)N/N=C/c3ccc([N+](=O)[O-])o3)c3ccccc3n2)cc1	C8 TRAIL sens 86, FLuc inhib CS 94, PPC-1+TRAIL kill 77 | PPC-1 tox 76
CC1=CC(c2ccc(Cl)cc2)n2nc(NC(=O)CCC(=O)O)nc2N1 (centres undefined)	none (no result: FLuc inhib CS, FLuc stim CS)
CC(C)c1ccc2oc(-c3ccc(N)cc3)nc2c1	C8 TRAIL sens 80, FLuc inhib CS 88, PPC-1+TRAIL kill 68 | PPC-1 tox 72
Cc1ccc(C(=O)n2c(N)nc3ccccc32)cc1	C8 TRAIL sens 95, FLuc inhib CS 97, PPC-1+TRAIL kill 92 | PPC-1 tox 93
CCCCCCN1C=CC(=C2C(=O)c3ccccc3C2=O)C=C1	C8 TRAIL sens 92, FLuc inhib CS 94, PPC-1+TRAIL kill 81 | PPC-1 tox 80
COCCNC(=O)COCc1cc(-c2ccc3c(c2)OCO3)on1	none (no result: FLuc inhib CS, FLuc stim CS, PPC-1+TRAIL kill)
CCCC(=O)N1CCc2cc(-c3nc(N)sc3C)ccc21	none
CN(C)c1cccc(C(=O)Nc2cccc(F)c2)c1	none
O=C(Nc1ccccc1C(=O)N1CCCC1)c1cccc(S(=O)(=O)N2CCCCC2)c1	none | PPC-1 tox inactive
CC(C)CC1=NN(C(=O)c2cccnc2)C(O)(C(F)(F)F)C1 (centres undefined)	none
Cc1ccc(-c2cc(C(=O)N3CCCC3)no2)cc1	C8 TRAIL sens 68, FLuc inhib CS 85, PPC-1+TRAIL kill 66 | PPC-1 tox 68
c1ccc2c(c1)CCN(c1nc3cc4c(cc3s1)OCCO4)C2	C8 TRAIL sens 75, FLuc inhib CS 89, PPC-1+TRAIL kill 84 | PPC-1 tox 84
COc1ccc2oc(C(=O)Nc3nc4ccccc4[nH]3)c(C)c2c1	C8 TRAIL sens 69.1, PPC-1+TRAIL kill 58.6 (no result: FLuc inhib CS, FLuc stim CS) | PPC-1 tox 54.2
Oc1ccccc1N=Nc1ccccc1O	none | PPC-1 tox inactive
CCC(=O)Nc1cc2nn(-c3ccccc3)nc2cc1Cl	C8 TRAIL sens 64, FLuc inhib CS 74, PPC-1+TRAIL kill 60 | PPC-1 tox 60
CNS(=O)(=O)c1cccc(C(=O)OCC(=O)Nc2ccc(N3CCCCC3)cc2)c1	none
Cc1csc(NC(=O)CCS(=O)(=O)c2ccc(Br)cc2)n1	none | PPC-1 tox inactive
Cc1cc(=O)[nH]c(N=N/C(=N/Nc2ccc(O)cc2)c2ccccc2)n1	none | PPC-1 tox inactive
COc1ccc(CNc2cc(C)ccc2C)c(OC)c1OC	none
COc1cccc(N=Nc2c(N)[nH]n3c(=O)cc(-c4ccccc4)nc23)c1	none
COc1ccc(/C=C/C(=O)c2cc(F)ccc2OC(=O)c2ccccc2C)cc1OC	none
O=C(Nc1nc2ccc(F)cc2s1)c1ccccn1	FLuc inhib CS 90, PPC-1+TRAIL kill 60 (no result: C8 TRAIL sens) | PPC-1 tox 62
C=CCN(CC=C)C(=O)c1cccc(S(=O)(=O)N2c3ccccc3CC2C)c1 (centres undefined)	none (no result: FLuc inhib CS, FLuc stim CS)
O=C(COC(=O)COc1ccccc1[N+](=O)[O-])Nc1ccc2c(c1)OCO2	none (no result: FLuc inhib CS, FLuc stim CS, PPC-1+TRAIL kill)
COc1ccc(C2=NN(Cc3c(F)cccc3Cl)C(=O)CC2)cc1	none
Nc1ccc(N=Nc2ccccc2O)c(N)c1	none (no result: FLuc inhib CS, FLuc stim CS, PPC-1+TRAIL kill)
O=C(NNC1=NS(=O)(=O)c2ccccc21)c1cccc([N+](=O)[O-])c1	none (no result: FLuc inhib CS, FLuc stim CS, PPC-1+TRAIL kill)
Cc1cccc(CSc2nc3c(cc2C#N)CCC3)c1	none
COc1ccc(N/N=C(/N=Nc2nc(C)cc(=O)[nH]2)c2ccccc2)cc1	C8 TRAIL sens 53, FLuc inhib CS 73, PPC-1+TRAIL kill 61 | PPC-1 tox 58
CN(C)CCCNC(=O)/C(=C/c1ccc(-c2ccc([N+](=O)[O-])cc2)o1)NC(=O)c1ccccc1	none (no result: FLuc inhib CS, FLuc stim CS, PPC-1+TRAIL kill)
O=C(CCS(=O)(=O)c1ccccc1)Nc1ccc(-c2nc3ccccc3s2)cc1	C8 TRAIL sens 64.8, PPC-1+TRAIL kill 54.1 | PPC-1 tox inactive
Nc1c(-c2ccccc2)cnc2cc(-c3ccccc3)nn12	C8 TRAIL sens 65, FLuc inhib CS 86, PPC-1+TRAIL kill 53 | PPC-1 tox 60
COC(=O)Cc1ccc(NC(=S)N2CCCC(C)C2)cc1 (centres undefined)	FLuc inhib CS 89, PPC-1+TRAIL kill 68 | PPC-1 tox 70
CC(=O)Nc1cc2nn(-c3ccccc3)nc2cc1C	none (no result: FLuc inhib CS, FLuc stim CS, PPC-1+TRAIL kill)
O=C(NCc1ccc2c(c1)OCO2)c1cc(-c2ccccc2)on1	none | PPC-1 tox inactive
Cc1ccc(S(=O)(=O)N(CCCN2CCCC2=O)Cc2cc3c(C)ccc(C)c3[nH]c2=O)cc1	none
COc1ccc(NC(=O)c2cc([N+](=O)[O-])ccc2O)cc1	C8 TRAIL sens 90.7, FLuc inhib CS 95.6, PPC-1+TRAIL kill 75.0 | PPC-1 tox 76.8
Cc1ccc(-n2c(Cc3noc4ccccc34)n[nH]c2=S)cc1	none
CC(=O)Nc1ccc(SC(Sc2ccc(NC(C)=O)cc2)c2ccccc2)cc1	none (no result: FLuc inhib CS, FLuc stim CS, PPC-1+TRAIL kill)
O=C(/C=C/c1ccco1)Nc1cccnc1	none
COc1cc(C2c3c(-c4ccccc4)n[nH]c3C(=O)N2c2ccc(C(=O)O)cc2)ccc1O (centres undefined)	none
COc1ccc(N/C=C2\CCc3ccccc3C2=O)cc1	C8 TRAIL sens 86, FLuc inhib CS 92, PPC-1+TRAIL kill 72 | PPC-1 tox 72
CCn1c2ccccc2c2cc(NC(=O)N3CCOCC3)ccc21	none | PPC-1 tox inactive
C#CC(=O)N(c1ccc(OC)c(OC)c1)C(C(=O)NC1CCCC1)c1cccs1 (centres undefined)	C8 TRAIL sens 90, PPC-1+TRAIL kill 98 | PPC-1 tox 98
CCOC(=O)NC(N(O)c1cccc(Cl)c1)C(Cl)(Cl)Cl (centres undefined)	none (no result: FLuc inhib CS, FLuc stim CS)
Cc1ccc(NC(=O)CN2C(=O)N/C(=C\c3cccn3-c3cccc(C(=O)O)c3)C2=O)cc1	none
Cc1cc(OCC(=O)Nn2cnnc2)c(C)cc1Br	none

Screens as filed in PubChem BioAssay.
